Assay results collected from several papers.
Target: TGF-beta receptor type-1 (TGFBR1, Homo sapiens, UniProt P36897)
Residues used in one study (P36897 34-503): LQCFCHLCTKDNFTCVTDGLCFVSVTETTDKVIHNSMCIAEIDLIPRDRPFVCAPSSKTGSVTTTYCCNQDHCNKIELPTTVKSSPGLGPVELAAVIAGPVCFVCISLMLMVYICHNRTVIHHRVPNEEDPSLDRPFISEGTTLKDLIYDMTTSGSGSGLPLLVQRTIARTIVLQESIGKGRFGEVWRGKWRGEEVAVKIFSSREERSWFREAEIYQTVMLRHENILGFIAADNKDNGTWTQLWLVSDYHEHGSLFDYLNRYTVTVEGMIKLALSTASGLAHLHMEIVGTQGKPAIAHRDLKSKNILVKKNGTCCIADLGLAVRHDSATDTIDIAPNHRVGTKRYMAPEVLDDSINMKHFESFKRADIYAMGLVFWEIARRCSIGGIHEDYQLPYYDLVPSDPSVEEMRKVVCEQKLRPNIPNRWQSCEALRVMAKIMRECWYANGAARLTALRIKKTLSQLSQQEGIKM

Structure (SMILES) | effect on | method | concentration | remaining binding [%]
COc1cnc(Nc2cccc(S(N)(=O)=O)c2)nc1N1CCN(c2ccccc2)C(=O)C1 | binding | competition with immobilised ligand | 1 µM | 100
CC(C)(C)c1ccc(-c2nc(CBr)nn2-c2cccc(O)c2)cc1 | cell-free assay | competition with immobilised ligand | 10 µM | 90
FC(F)(F)Oc1cccc(-c2cnc3ccc(-c4ccncc4)nn23)c1 | cell-free assay | competition with immobilised ligand | 5 µM | 83
O=C(c1ccc(Nc2nccc(-c3cc4ccccc4s3)n2)cc1)N1CCC(N2CCCC2)CC1 | binding | competition with immobilised ligand | 1 µM | 91
O=C(N[C@H]1CCCCC/C=C\C2C[C@@]2(C(=O)O)NC(=O)[C@@H]2C[C@@H](Oc3ccncc3)CN2C1=O)OC1CCCC1 (some centres unmarked) | cell-free assay | competition with immobilised ligand | 1 µM | 100
CN(c1nccc(-c2cnn3ncccc23)n1)C1CC1 | binding |  | 1 µM | 32
C[C@@H](c1ccc(-n2cnc3c(N)ncnc32)cc1)N1CCc2nn(C)c(Cc3ccccc3)c2C1=O | binding | competition with immobilised ligand | 0.1 µM | 82
N#Cc1ccccc1CSc1nnc2c(n1)[nH]c1ccccc12 | binding | competition with immobilised ligand | 10 µM | 100
O=C(c1ccc(Nc2ncc(Cl)c(-c3ccc(Cl)s3)n2)cc1)N1CCC(N2CCCC2)CC1 | binding | competition with immobilised ligand | 1 µM | 55
Cc1nc(Cc2cccc(C(F)(F)F)c2)sc1-c1ccc(C(N)=O)nc1 | cell-free assay | competition with immobilised ligand | 1 µM | 90
CN(C)c1nccc(-c2cnc3ncccn23)n1 | binding |  | 1 µM | 82
CCOCCn1cc(C(=O)Nc2ccc(-n3nc(-c4cccnc4)cc3C(F)(F)F)cn2)ccc1=O | cell-free assay | competition with immobilised ligand | 1 µM | 100
CC1CCCN1c1nccc(-c2cnn3ncccc23)n1 (centres unmarked) | binding |  | 1 µM | 100
CC(=O)Nc1c(C(C)=O)c(=O)n(C)c2nc(-c3ccc(Cl)cc3Cl)c(-c3ccc(Cl)cc3)cc12 | cell-free assay | competition with immobilised ligand | 1 µM | 82
CN(C)c1ncc(F)c(-c2cnn3ncccc23)n1 | binding |  | 1 µM | 86
Cc1nc(C2CCN(C(=O)c3ccc(OC(F)(F)F)cc3N)CC2)c2ncc(N3CCN(C)CC3)cc2n1 | cell-free assay | competition with immobilised ligand | 1 µM | 80
N[C@H]1CCN(c2nccc(-c3cnn4ncccc34)n2)C1 | binding |  | 1 µM | 100
